A short description of series [1]: Inhibition of guinea pig liver transglutaminase 2 using 5-(biotinamido)pentylamine as substrate by enzyme linked sorbent assay. On the set-up: species or system Cavia porcellus. In outline:
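Wells coated with N,N'-dimethylcasein received TG2 (2 ng ml-1), biotinyl-5-pentylamine, CaCl2 (5 mM), DTT (5 mM) and a range of inhibitor concentrations, then were incubated for 1 h at 37 °C. Incorporated biotinyl-5-pentylamine was quantified with Extravidin peroxidase and o-phenylenediamine colour development.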

Series [2] in a line: Aqueous solubility of the compound. Format: physicochemical.
The subject of the next series is Rattus norvegicus. Description: Protective effect against kidney dysfunction in Wistar rat subtotal 5/6 nephrectomy model of kidney scarring assessed as reduction in scarring administered through osmotic pump measured after 84 days of surgery. Format: functional. On the set-up: scale not given: the % may be the effect or the level left.
The species named for a further series is Cavia porcellus. Description: Inhibition of guinea pig liver transglutaminase 2 at 5 uM preincubated for 60 mins in the presence of Ca2+. The arrangement: scale not given: the % may be the effect or the level left.

Regarding `O=C(N[C@@H](Cc1ccccc1)C(=O)NCC1CC(Br)=NO1)OCc1ccccc1` (stereo partly specified), in series [1], the IC50 is more than 200 µM. The solubility in series [2] (water, read-out: solubility) is less than 1 mg/mL.

For the compound `CC[C@H](C)[C@H](NC(=O)OCc1ccccc1)C(=O)N[C@@H](CCC(=O)C[S+](C)C)C(=O)O`, in series [1], the IC50 came out at 350 µM. Turning to `C[S+](C)CC(=O)CC[C@H](NC(=O)[C@@H]1C[C@@H](O)CN1C(=O)OCc1ccccc1)C(=O)O`, in series [1], 18 µM corresponded to half-maximal inhibition (IC50). In turn, `CC(=O)CSc1n(C)cc[n+]1C.[Cl-]` showed a half-maximal inhibitory concentration (IC50) in series [1] of 4 µM. Moreover, the solubility in series [2] (water, read-out: solubility) is 200 mg/mL. In the case of `C[S+](C)CC(=O)CC[C@H](NC(=O)[C@H](Cc1ccccc1)NC(=O)OCCc1ccccc1)C(=O)O`, half-maximal inhibition in series [1] (IC50) was put at 8 µM.

Turning to `C[S+](C)CC(=O)CC[C@H](NC(=O)[C@H](Cc1ccccc1)NC(=O)Cc1ccccc1)C(=O)O`, in series [1], 110 µM corresponded to half-maximal inhibition (IC50). The compound `Cc1c(C)[n+](C)c(SCC(=O)CC[C@H](NC(=O)[C@H](Cc2ccccc2)NC(=O)OCc2ccccc2)C(=O)O)n1C` registered an IC50 in series [1] of 3 µM. `C[S+](C)CC(=O)CC[C@H](NC(=O)[C@H](Cc1ccccc1)NC(=O)OCC1c2ccccc2-c2ccccc21)C(=O)O`: inhibition in series [1] was half-maximal at 30 µM (IC50).

As for `C[S+](C)CC(=O)CC[C@H](NC(=O)[C@H](CC(=O)O)NC(=O)OCc1ccccc1)C(=O)O`, 28 µM corresponded to half-maximal inhibition in series [1] (IC50).

In series [1], `CC[S+](CC)CC(=O)CC[C@H](NC(=O)[C@H](Cc1ccccc1)NC(=O)OCc1ccccc1)C(=O)O` yielded an IC50 of 20 µM. In turn, `C[S+](C)CC(=O)CC[C@H](NC(=O)[C@H](Cc1ccccc1)NC(=O)OCc1ccccc1)C(=O)O.[Br-]` (stereo in doubt; 4n) came in with an IC50 in series [1] of 5 µM. In addition, the solubility in series [2] (buffer) turned out to be 67 mg/mL. `C[S+](C)CC(=O)CC[C@H](NC(=O)[C@H](Cc1ccccc1)NC(=O)OCc1ccccc1)C(=O)O.[Br-]` (stereo in doubt; 4d) returned an IC50 in series [1] of 10 µM. Further, the Activity in the series with Rattus norvegicus came to 90%. In series [2] (buffer), this compound showed a solubility of 167 mg/mL. In turn, `C[S+](C)CC(=O)CC[C@H](NC(=O)[C@H](CCCCN)NC(=O)OCc1ccccc1)C(=O)O` had an IC50 in series [1] of 150 µM.

For the compound `C[S+](C)CC(=O)CC[C@H](NC(=O)CNC(=O)OCc1ccccc1)C(=O)O.[Br-]`, half-maximal inhibition in series [1] (IC50) was put at 8 µM. Further, the solubility in series [2] (water, read-out: solubility) was found to be 1000 mg/mL. Consider `C[S+](C)CC(=O)CC[C@H](NC(=O)[C@@H]1CCCN1C(=O)OCc1ccccc1)C(=O)O.[Br-]`, for which, in series [1], the IC50 worked out at 5 µM. The Activity in the series listed under Cavia porcellus worked out at 77%. The solubility in series [2] (water, read-out: solubility) was 500 mg/mL. In the case of `C[C@H](NC(=O)OCc1ccccc1)C(=O)N[C@@H](CCC(=O)C[S+](C)C)C(=O)O`, in series [1], the IC50 is 20 µM. The compound `C[S+](C)CC(=O)CC[C@H](NC(=O)[C@H](Cc1c[nH]c2ccccc12)NC(=O)OCc1ccccc1)C(=O)O` registered a concentration for half-maximal inhibition (IC50) in series [1] of 12 µM.

`C[S+](C)CC(=O)CC[C@H](NC(=O)[C@H](Cc1ccccc1)NC(=O)OC(C)(C)C)C(=O)O`: inhibition in series [1] was half-maximal at 300 µM (IC50).

For the origin of these results see ChEMBL document CHEMBL1152229, “Synthesis of potent water-soluble tissue transglutaminase inhibitors” (Bioorg Med Chem Lett, 2008).
